From ChEMBL document CHEMBL3044975, “Hybrid ubiquinone: novel inhibitor of mitochondrial complex I” (Biochim Biophys Acta, 2002) come the findings set out here.

Assay [1] deals with T1, NADH-ubiquinone oxidoreductase chain 1 (Bos taurus, UniProt P03887). The assay can be described thus: Inhibition of Bos taurus (bovine) mitochondrial complex 1 assessed as reduction in enzyme activity by NADH-DB oxidoreductase assay.
Assay [2] has as its target T1, NADH-ubiquinone oxidoreductase chain 1. The assay can be described thus: Inhibition of Bos taurus (bovine) mitochondrial complex 1 assessed as reduction in enzyme activity by NADH-DU oxidoreductase assay. The method in brief:
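Bovine heart submitochondrial particles (SMP) at 30 µg protein/ml. 50 µM decyl ubiquinone is the acceptor. SMP are preincubated with the HU for 5 min, then 50 µM NADH is added. NADH oxidation is read at 340 nm, 30 °C. IC50 from two independent experiments.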

T1 sequence (P03887 whole entry): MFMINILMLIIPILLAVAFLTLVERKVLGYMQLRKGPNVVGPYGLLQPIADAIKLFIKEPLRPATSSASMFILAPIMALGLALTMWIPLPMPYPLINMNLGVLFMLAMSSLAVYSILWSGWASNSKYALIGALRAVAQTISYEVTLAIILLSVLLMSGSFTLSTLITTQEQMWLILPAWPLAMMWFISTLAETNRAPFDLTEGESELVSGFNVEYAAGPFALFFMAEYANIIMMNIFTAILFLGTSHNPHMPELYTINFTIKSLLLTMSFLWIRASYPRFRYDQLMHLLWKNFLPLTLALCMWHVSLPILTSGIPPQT

Turning to `COC1=C(OC)C(=O)C(CN(C)C(=O)c2ccc(Oc3ccc(C(C)(C)C)cc3)cc2)=C(C)C1=O`, the values for the IC50 in assay [1] and in assay [2] were 77 nM and 88 nM, respectively. For `CCN(CC1=C(C)C(=O)C(OC)=C(OC)C1=O)C(=O)c1ccc(Oc2ccc(C(C)(C)C)cc2)cc1`, the figures for the IC50 in assay [1] and in assay [2] were 370 nM and 630 nM, respectively. On to `COC1=C(OC)C(=O)C(CNC(=O)c2ccc(Oc3ccc(C(C)(C)C)cc3)cc2)=C(C)C1=O`, for which the figures for the half-maximal inhibitory concentration (IC50) in assay [1] and in assay [2] were 340 nM and 530 nM, respectively.

Turning to `COC1=C(OC)C(=O)C(CC(=O)N(C)c2ccc(Oc3ccc(C(C)(C)C)cc3)cc2)=C(C)C1=O`, the 50% inhibitory concentration (IC50) (commonly the concentration at which inhibition is half-maximal) in assay [1] is 1800 nM; in assay [2], 2000 nM.

Regarding `CCCCc1ccc(Oc2ccc(C(=O)N(C)CC3=C(C)C(=O)C(OC)=C(OC)C3=O)cc2)cc1`, the 50% inhibitory concentration (IC50) stood at 970 nM in assay [1] and 840 nM in assay [2]. Take `COC1=C(OC)C(=O)C(CCN(C)C(=O)c2ccc(Oc3ccc(C(C)(C)C)cc3)cc2)=C(C)C1=O`: the values for the IC50 in assay [1] and in assay [2] were 470 nM and 760 nM, respectively.

On to `COC1=C(OC)C(=O)C(CCCCCCN(C)C(=O)c2ccc(Oc3ccc(C(C)(C)C)cc3)cc2)=C(C)C1=O`, for which the figures for the IC50 in assay [1] and in assay [2] were 1100 nM and 610 nM, respectively. Regarding `CCCCCCCCCCC(=O)N(C)CC1=C(C)C(=O)C(OC)=C(OC)C1=O`, the results for the IC50 in assay [1] and in assay [2] were 11800 nM and 6200 nM, respectively. Turning to `CN(C)C(=O)c1ccc(Oc2ccc(C(C)(C)C)cc2)cc1`, the IC50 in assay [1] worked out at 650 nM. The same measure, in the same setting: in the case of `C/C=C(\C)[C@H](O)[C@H](C)/C=C(C)/C=C/C/C(C)=C/Cc1nc(OC)c(OC)c(O)c1C` [PIERICIDIN A] it was 3 nM.
